The entries come from a sample that favours hits as a whole.
pCIP destab: compounds decreasing mouse p/CIP protein stability; Q05BA5; F442A p/CIP-EGFP cells, EGFP fluorescence, 16 h; decrease of EGFP signal, % at 10 µM; 290,000 compounds, 0.01% hits; AID 1984;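 active means EGFP signal decrease of at least 30% at 10 µM or well 3 SD below plate mean, unless failing retest; inactive means the rest, including hits failing retest or dose response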
Dynein transport: blocks dynein driven cargo transport along microtubules. 3617.4 mouse cells, GR-EGFP nuclear translocation imaging; test concentration mostly 20 µM; stimulated with dexamethasone, 1 µM; stronger effect = lower value. z-score, hits read low. 220,000 compounds, 0.47% hits;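 active means plate z-score of nuclear minus cytoplasmic receptor signal below a set negative limit, without overly bright fluorescence or cell loss, cut at about -3.5 in these data, passing the limit was not always enough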;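 further: z-score of nuclear minus cytoplasmic ring GR-EGFP intensity difference per well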
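Also added – dexamethasone, 1.0 µM final · Buffer or medium – tet-free, stripped-serum medium · Schedule – induction 48 h, compound 1 h, agonist 30 min · Detection – formaldehyde fixation, Hoechst nuclear stain, 10x automated fluorescence imaging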
UPR XBP1 act: adaptive UPR (XBP1) activation | activation, % at 20 µM | 330,000 compounds, 0.33% hits | CHO-XBP1 luciferase reporter, IRE1-XBP1 UPR activation, luminescence; percent of tunicamycin response, DMSO as zero;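 active means versus positive control, 20 µM dose yields 30% or more activation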;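 further: 100% = tunicamycin at 10 µg/mL and 0% = DMSO only wells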
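Signal: luciferase luminescence; Assay system: CHO-XBP1 luciferase reporter cells; Amount: one thousand reporter cells per well; Dosing: 20 µM single concentration, DMSO 1%; Benchmarks: high control tunicamycin 10 µg/mL final, low control DMSO vehicle only; Schedule: 6 h compound exposure at 37 °C, 5% CO2; Evaluation: percent activation relative to tunicamycin reference.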
CHOP inhibitor: CHOP inhibition in unfolded protein response; 220,000 compounds, 3.8% hits; inhibition, % at 10 µM; CHO-K1 CHOP-promoter luciferase, tunicamycin-induced, 15-18 h; AID 2732;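 active means compounds that reduced the stress-induced luciferase reporter signal by more than about 70% of percent inhibition, limit read from the data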;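 further: 0% = tunicamycin plus vehicle and 100% = wells without tunicamycin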
CHOP UPR activ: activators of apoptotic arm of unfolded protein response (CHOP) | 330,000 compounds, 0.34% hits | activation, % at 10 µM | CHO-CHOP luciferase reporter, UPR activation, luminescence; percent of tunicamycin response over DMSO baseline | AID 449763;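 active means at 10 µM dose, activation of 40% or more, normalized to positive control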;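 further: 100% = tunicamycin at 10 µg/mL and 0% = DMSO alone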
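Evaluation: % reporter activation, DMSO baseline versus tunicamycin full activation; System: CHO-CHOP luciferase reporter cell line; Input: 500 cells/well; Incubation: 6 h compound treatment, 37 °C; Measured by: Steady-Glo luciferase luminescence; Dosing: one dose, 10 µM in 0.5% DMSO; Buffer or medium: F12 medium, 10% FBS; Benchmarks: positive tunicamycin 10 µg/mL, negative DMSO alone.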
B2AR ag: agonists of human beta-2 adrenergic receptor inducing internalization; P07550; Am2.2-beta2AR cells, FAP receptor internalization, flow cytometry; response, % (no concentration beside the values); 340,000 compounds, 0.43% hits; AID 504454;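 active means response above a set limit, near 3 SD of response in nonfluorescent compounds, cut at about 42% in these data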
Target sequence (P07550 whole entry, looked up): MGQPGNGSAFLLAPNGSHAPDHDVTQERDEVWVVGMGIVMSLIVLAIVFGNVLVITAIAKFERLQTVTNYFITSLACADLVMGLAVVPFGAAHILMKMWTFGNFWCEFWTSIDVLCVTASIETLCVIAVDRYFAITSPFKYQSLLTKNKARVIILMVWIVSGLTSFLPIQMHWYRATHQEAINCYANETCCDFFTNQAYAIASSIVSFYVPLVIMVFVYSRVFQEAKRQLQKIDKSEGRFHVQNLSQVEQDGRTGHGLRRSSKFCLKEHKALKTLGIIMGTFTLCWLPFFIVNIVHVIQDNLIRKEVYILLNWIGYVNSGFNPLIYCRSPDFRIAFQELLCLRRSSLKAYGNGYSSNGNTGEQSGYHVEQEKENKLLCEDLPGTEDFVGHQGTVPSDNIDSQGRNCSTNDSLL
Dynein inh conf: dynein cargo transport inhibition, confirmation; shares compounds with Dynein transport; 3617.4 GR-EGFP nuclear translocation imaging, dexamethasone-induced; calls only at 20 µM; 1,000 compounds, 69% hits;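 active means inhibition of receptor movement into the nucleus at or above a set limit in both runs, with normal cell brightness and cell count; inconclusive means limit reached in only one run, brightness and count normal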;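 further: dexamethasone at 1 µM final in well for 30 min; nuclear minus cytoplasmic GR-EGFP mean intensity difference in channel 2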
CHOP inh conf: confirmation of CHOP induction inhibitors; shares compounds with CHOP inhibitor; CHO-CHOP promoter luciferase reporter, tunicamycin-induced, luminescence; inhibition, % at 10 µM; 2,100 compounds, 45% hits; AID 504437;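 active means mean of three repeat readings of reporter signal inhibition above a set limit, cut at about 70% in these data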;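 further: 0% = tunicamycin plus vehicle and 100% = wells lacking tunicamycin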
CHOP UPR conf: confirmation of apoptotic unfolded protein response (CHOP) activators | shares compounds with CHOP UPR activ | CHO-CHOP cells, CHOP-luciferase reporter luminescence; percent of tunicamycin response, DMSO as zero | activation, % at 10 µM | 1,000 compounds, 64% hits | AID 463112; in the data active means activation above about 33%;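 further: 0% = DMSO wells and 100% = tunicamycin 10 µg/mL wells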
Active calls of the source: *; i = inactive; ? = inconclusive; . = no result given; + = active, no number.

SMILES | pCIP destab | Dynein transport | UPR XBP1 act | CHOP inhibitor | CHOP UPR activ | B2AR ag | Dynein inh conf | CHOP UPR conf | others
O=C(CCl)N1N=C(c2cccs2)CC1c1ccco1 (stereo unspecified) | -11.2 | -4.67* | -7.8 | 105.6* | 59.1* | 11.6 | + | 34.5*
O=C(NC(Cc1ccccc1)C(=O)O)/C(=C/c1ccc(F)cc1)NC(=O)c1ccccc1 (stereo unspecified) | -0.6 | -0.0563 | -0.1 | -8.1 | -2.4 | 1.3 | . | .
CCN(CC)C(=O)c1cc([N+](=O)[O-])cc2c1-c1ccc([N+](=O)[O-])cc1C2=C(C#N)C#N | 1.1 | -4.93* | 8.1 | -51.0 | 168.8* | 37.3 | ? | 27.5
CC(C)c1ccc(/C=C/C(=O)n2nnc3ccccc32)cc1 | -10.2 | -4.53* | 1.8 | -34.3 | 68.7* | 15.8 | + | 17.0
CC(C)(C)OC(=O)N1CCC(NC(=O)c2nc[nH]c2C(=O)NC2CCN(C(=O)OC(C)(C)C)CC2)CC1 | . | . | -1.2 | . | -0.3 | -5.8 | . | .
Cc1cc(C)nc(S/C=C/C(=O)c2ccccc2F)n1 | -27.7 | -3.67* | 0.1 | 85.2* | 73.2* | 29.7 | + | 8.0
O=C1c2ccccc2-c2cccc(C(=O)N3CCN(C(=O)c4ccccc4)CC3)c21 | -0.8 | -0.00285 | 1.0 | 6.5 | 0.5 | -17.7 | . | .
CCOC(=O)c1cn2c3c(c(F)c(F)cc3c1=O)SC(N1CCOCC1)=N2 | . | -1.75 | . | . | . | . | . | .
O=S1(=O)C=C(Sc2nc3ccccc3s2)c2ccccc21 | -0.3 | -4.11* | -4.4 | . | -10.8 | . | + | . | CHOP inh conf=114.8*
CN(C(=O)CN1C(=O)S/C(=C\c2ccc(Cl)cc2)C1=O)C1CCS(=O)(=O)C1 (stereo unspecified) | -8.6 | . | 0.2 | . | -1.1 | -4.2 | . | .
COc1ccc(COCC(O)CN(Cc2ccco2)Cc2ccccc2O)cc1 (stereo unspecified) | 1.4 | 1.63 | -1.4 | 40.0 | 1.2 | 0.8 | . | .
C/C=C1\COC(C(=O)NCCCN2CCCC2=O)(C(F)(F)F)C=C1C=C(C)C (stereo unspecified) | . | . | -1.6 | . | 1.0 | -3.7 | . | .
CCOC(=O)c1c(C)oc2c1c(C(c1cccnc1)N1CCOCC1)c(O)c1ccccc12 (stereo unspecified) | -15.4 | -3.71* | 4.4 | 107.4* | 70.5* | 14.2 | ? | 134.3* | CHOP inh conf=-1.8
COc1ccc(-c2csc(N(CCc3ccccc3)C(=O)COc3ccccc3)n2)cc1 | 0.9 | 1.07 | 1.1 | 31.6 | -2.2 | 0.4 | . | .
CC1(C)CC(=O)C2=C(C1)OC1=C(C(=O)CC(C)(C)C1)C2c1ccc(O)cc1O | 0.3 | -5.16 | -5.0 | . | 207.7* | 92.5* | + | -9.3 | CHOP inh conf=-85.5
O=C(O)[C@H](O)[C@@H](O)C(=O)O | . | . | 2.1 | . | -0.8 | -2.9 | . | .
CC1=NN(c2cccc(C(=O)O)c2)C(=O)/C1=C\C=C/c1ccccc1 | -26.4 | -5.57* | -3.3 | 93.4* | 94.9* | . | + | 129.6*
O=C(/C=C\c1ccccc1OC(=O)c1ccccc1F)c1cc2ccccc2o1 | -10.8 | -4.69* | 12.3 | 9.0 | 54.9* | 24.0 | + | 286.8*
O=C(O)C1(c2cccc(Cl)c2)CCC1 | 5.0 | -0.343 | -3.3 | 12.1 | 0.0 | 5.8 | . | .
CNC(=O)c1cccc(NC(=O)CCCNC(=O)c2ccc(Cl)cc2)c1 | -0.5 | . | -1.9 | . | 9.2 | 7.0 | . | .
c1ccc(-c2nc(NCc3cccs3)c3ccccc3n2)cc1 | -1.9 | . | -4.5 | . | 0.3 | -4.8 | . | .
CSCC[C@H](NC(=O)OC(C)(C)C)C(=O)NCC1CCC(C(=O)O)CC1 (stereo partly specified) | -0.8 | 0.268 | 2.8 | 18.3 | 1.3 | 1.4 | . | .
CN(C)S(=O)(=O)c1cccc(C(=O)OCC(=O)Nc2sccc2C#N)c1 | -10.0 | -0.527 | 1.3 | -1.4 | 1.3 | -0.9 | . | .
CC(=O)c1ccc(OCc2cc(C(=O)NCCc3ccc(Cl)cc3)no2)cc1 | -10.2 | . | -3.0 | . | 4.2 | 3.4 | . | .
COc1ccccc1CNC(=O)c1cc(-c2ccccc2)n(Cc2cc(C)no2)n1 | . | . | -4.6 | . | -1.9 | -14.1 | . | .
SMILES | pCIP destab | Dynein transport | UPR XBP1 act | CHOP inhibitor | CHOP UPR activ | B2AR ag | Dynein inh conf | CHOP UPR conf | others
COC(=O)c1cc(=O)n(Cc2ccc3c(c2)OCO3)c(=Nc2ccc(F)c(Cl)c2)s1 | -3.9 | -3.58* | 2.5 | -29.6 | 61.6* | 16.2 | + | 72.8*
Cc1cccc(OS(=O)(=O)NC(=O)OCC2CCCN3CCCCC23)c1 (stereo unspecified) | 10.5 | 0.925 | -3.1 | 4.9 | -0.9 | 6.0 | . | .
O=C(/C=C/Sc1ccccc1)c1ccccc1 | 1.8 | -3.59* | -2.7 | 49.5 | 78.9* | 38.1 | + | 98.6*
COC(=O)c1cc(=O)n(CCc2ccc(OC)cc2)c(=Nc2ccc(F)c(Cl)c2)s1 | 9.5 | -4.41* | 10.5 | -33.9 | 60.2* | 19.2 | + | 39.8*
CC(C)N1C/C(=C/c2ccsc2)C(=O)/C(=C/c2ccsc2)C1 | 0.7 | -3.84* | 0.7 | 65.5 | 95.1* | 33.5 | + | 91.2*
CSc1cccc(NC(=O)/C=C/c2ccccc2)c1 | -1.5 | -0.869 | 5.5 | 51.3 | 6.8 | 2.1 | . | .
O=C(NC1CCCC1)C(c1ccc(F)cc1)N(Cc1ccc(F)cc1)C(=O)CCl (stereo unspecified) | 1.0 | -4.44* | -1.2 | 91.9* | 47.7* | 0.0 | + | 92.9*
COc1ccc(CCn2c(C)cc(C(=O)CCl)c2C)cc1OC | -5.1 | -3.71* | -0.4 | -145.6 | 78.6* | 7.1 | + | 122.1*
Cc1ccc2nc(Cl)c3nnnn3c2c1 | 0.8 | -5.19* | -7.3 | 105.1* | 139.2* | 87.2* | + | -6.5
Cc1cc2oc3c(c(=O)c2cc1C)C(c1cccc(Br)c1)N(Cc1ccco1)C3=O (stereo unspecified) | -6.6 | 0.101 | -0.3 | -5.1 | 3.6 | -3.4 | . | .
O=c1/c(=C\c2cccnc2)sc2nc3ccccc3n12 | -5.4 | -0.371 | . | 0.5 | . | -5.8 | . | .
COc1cc(/C=C2/C(=O)N(c3ccccc3)N=C2C)ccc1OS(=O)(=O)c1ccccc1 | 13.3 | -1.39 | 1.1 | 7.2 | 4.3 | . | . | .
CC1CCc2c(sc3ncn(CCO)c(=O)c23)C1 (stereo unspecified) | 9.5 | 0.352 | 2.1 | -9.8 | 3.3 | -11.9 | . | .

Screening data deposited in PubChem by several laboratories.
